Data from ChEMBL document CHEMBL4000168, “Carthorquinosides A and B, Quinochalcone C-Glycosides with Diverse Dimeric Skeletons from Carthamus tinctorius” (J Nat Prod, 2016).
Active and inactive are the calls of the source. The calls are words filed in the database; no cut-off is given here.

Key:
A549 = test: Cytotoxicity against human A549 cells after 72 hrs by MTT assay; conditions: A549, 72 h
HepG2 = test: Cytotoxicity against human HepG2 cells after 72 hrs by MTT assay; conditions: HepG2, 72 h
K562 = test: Cytotoxicity against human K562 cells after 72 hrs by MTT assay; conditions: K562, 72 h
HeLa = test: Cytotoxicity against human HeLa cells after 72 hrs by MTT assay
HCT-116 = test: Cytotoxicity against human HCT116 cells after 72 hrs by MTT assay; conditions: HCT-116, 72 h
Bos taurus = species on record: Bos taurus; test: Inhibition of calf thymus topoisomerase 1 assessed as decrease in relaxation of supercoiled pBR322 DNA at 100 uM after 30 mins by agarose gel electrophoresis
Outline: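 Calf-thymus topoisomerase I relaxation of negatively supercoiled pBR322. Supercoiled and relaxed DNA bands resolved. Test concentration 100 μM. Hydroxycamptothecine served as positive control.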

HUVEC [1] = test: Antiinflammatory activity in HUVEC assessed as downregulation of LPS-induced IL6 mRNA expression at 0.8 to 100 uM by qRT-PCR method; format: functional, cell-based; conditions: Homo sapiens
Outline: (§1)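 HUVEC cells grown in DMEM with 10% FBS, streptomycin and penicillin, at 37 °C in humidified 5% CO2. Drug groups received 0.8, 4, 20 or 100 μM drug plus 10 μg/mL LPS. Model group got medium plus LPS, controls got medium only, n = 3 per group. Cells harvested after varying times for cytokine mRNA measurement. Mean ± SD of three independent experiments.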

HUVEC [2] = test: Antiinflammatory activity in LPS stimulated HUVEC assessed as upregulation of IL10 mRNA expression at 0.8 to 100 uM by qRT-PCR method; format: functional, cell-based; conditions: Homo sapiens; outline: as §1
HUVEC [3] = test: Antiinflammatory activity in HUVEC assessed as downregulation of LPS-induced IL1 mRNA expression at 0.8 to 100 uM by qRT-PCR method; format: functional, cell-based; conditions: Homo sapiens; outline: as §1
HUVEC [4] = test: Antiinflammatory activity in HUVEC assessed as downregulation of LPS-induced IFN-gamma mRNA expression at 0.8 to 100 uM by qRT-PCR method; format: functional, cell-based; conditions: Homo sapiens; outline: as §1

| SMILES | IC50 (A549) | IC50 (HepG2) | IC50 (K562) | IC50 (HeLa) | IC50 (HCT-116) | inhibition (Bos taurus) | Activity (HUVEC [1]) | Activity (HUVEC [2]) | Activity (HUVEC [3]) | Activity (HUVEC [4]) |
| --- | --- | --- | --- | --- | --- | --- | --- | --- | --- | --- |
| CC(=O)O[C@H]1C(=O)[C@@]2(C)[C@H]([C@H](OC(=O)c3ccccc3)[C@]3(O)C[C@H](OC(=O)[C@H](O)[C@@H](NC(=O)c4ccccc4)c4ccccc4)C(C)=C1C3(C)C)[C@]1(OC(C)=O)CO[C@@H]1C[C@@H]2O [PACLITAXEL] | 5.5 µM | 6.7 µM | 2.7 µM | 1.7 µM | 3.3 µM | – | – | – | – | – |
| O=C(/C=C/c1ccc(O)cc1)C1=C(O)C(C2C3=C(O)[C@@](O)(C4O[C@H](CO)[C@@H](O)[C@H](O)[C@H]4O)C(=O)C(C(=O)/C=C/c4ccc(O)cc4)=C3O[C@@H]2[C@@H](O)[C@H](O)[C@H](O)CO)=C(O)[C@@](O)(C2O[C@H](CO)[C@@H](O)[C@H](O)[C@H]2O)C1=O (stereo partly drawn) | – | – | – | – | – | Active | Dose-dependent effect | Dose-dependent effect | Dose-dependent effect | Dose-dependent effect |
| O=C(/C=C/c1ccc(O)cc1)C1=C(O)C(Cc2c(O)c(O[C@@H]3O[C@H](CO)[C@@H](O)[C@H](O)[C@H]3O)c(O)c3c(=O)c(O[C@@H]4O[C@H](CO)[C@@H](O)[C@H](O)[C@H]4O)c(-c4ccc(O)cc4)oc23)=C(O)[C@@](O)(C2O[C@H](CO)[C@@H](O)[C@H](O)[C@H]2O)C1=O (stereo partly drawn) | – | – | – | – | – | – | Active | Dose-dependent effect | Active | – |
